Compound activity deposited in PubChem BioAssay by Sanford-Burnham Center for Chemical Genomics.
In the library only some 3% were active in any assay of this set; here they are far more common.
SENP6 inh – SENP6 protease inhibition; Recombinant SENP6 catalytic domain, aminoluciferin luminescence; inhibition, % at 10 µM; 330,000 compounds, 1.8% hits;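 active = inhibition above about 50% at the single tested dose, limit read from the data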;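 also: plate controls were DMSO wells with enzyme for no effect and DMSO wells lacking enzyme for full effect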
SENP8 block-1 – SENP8 (human) protease inhibition; inhibition, % at 20 µM; 360,000 compounds, 0.64% hits; Q96LD8; recombinant SENP8, Nedd8 substrate fluorescence; in the data active = inhibition mostly above about 40%, no sharp cut-off; inactive = mostly below about 27%
Target sequence (Q96LD8 whole entry, looked up): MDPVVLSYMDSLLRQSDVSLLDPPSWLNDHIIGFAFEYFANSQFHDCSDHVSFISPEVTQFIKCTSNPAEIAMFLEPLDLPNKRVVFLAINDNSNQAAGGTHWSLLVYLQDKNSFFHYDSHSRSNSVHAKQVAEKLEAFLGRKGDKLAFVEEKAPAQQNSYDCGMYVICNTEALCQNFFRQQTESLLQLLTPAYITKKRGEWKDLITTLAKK
SENP7 block – SENP7 protease inhibition. recombinant SENP7, Z-RLRGG-aminoluciferin luminescence, 40 min. Q9BQF6. 330,000 compounds, 1.5% hits. inhibition, % at 5 µM;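 active = inhibition above about 50% at the single test dose, limit read from the data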;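 also: plate controls were DMSO with enzyme for no effect and no enzyme buffer wells for full effect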
UBC13 inh – human UBC13 polyubiquitination inhibition; 330,000 compounds, 0.47% hits; UBC13 polyubiquitin chain formation, TR-FRET; inhibition, % at 20 µM; in the data active = inhibition above about 45%, passing the limit was not always enough
Target sequence (P61088 whole entry, looked up): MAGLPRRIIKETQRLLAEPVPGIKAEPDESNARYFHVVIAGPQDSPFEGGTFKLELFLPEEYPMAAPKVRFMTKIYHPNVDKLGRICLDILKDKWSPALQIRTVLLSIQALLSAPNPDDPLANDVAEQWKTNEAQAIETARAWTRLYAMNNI
Apaf-1 inh – blocks human Apaf-1 apoptosome activity; AID 489030; 330,000 compounds, 0.71% hits; inhibition, % at 20 µM; reconstituted apoptosome caspase-3 activity, DEVD-Rh110 fluorescence; active = inhibition of at least 40% at 20 µM;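 also: plate controls were DMSO wells for no effect and DEVD-CHO caspase inhibitor wells for full effect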
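System: Apoptosome proteins | Medium: Hepes pH 7.5 with detergent and BSA | Also added: Cytochrome c trigger plus (Z-DEVD)2-Rh110 caspase-3 substrate | Incubation: 30 min compound preincubation, 50 min activation, room temperature | Detection: Rhodamine 110 fluorescence at Ex 480/Em 540 nm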
SENP8 block-2 – SENP8 protease inhibition; purified SENP8, Z-RLRGG-aminoluciferin cleavage, luminescence; inhibition, % at 10 µM; 330,000 compounds, 1.2% hits; Q96LD8; AID 2540; in the data active = inhibition above about 50%
SENP8 confirm – confirmation of human SENP8 protease inhibitors. shares compounds with SENP7 block. Recombinant SENP8, Z-RLRGG-aminoluciferin luminescence, 60 min. inhibition, % at 12.5 µM. 6,200 compounds, 40% hits;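 active = mean inhibition across replicates above about 50%, limit read from the data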
SENP6 confirm – human SENP6 inhibition, confirmed. shares compounds with SENP7 block. 6,200 compounds, 58% hits. inhibition, % at 12.5 µM. recombinant SENP6, Z-RLRGG-aminoluciferin luminescence. AID 488915
SENP7 conf – human SENP7 inhibition, confirmed | recombinant SENP7, Z-RLRGG-aminoluciferin luminescence, 40 min | shares compounds with SENP7 block | AID 488917 | 6,200 compounds, 69% hits | inhibition, % at 12.5 µM
Casp3 select – inhibits human caspase-3 in SENP selectivity test. shares compounds with SENP7 block. purified caspase-3, Z-DEVD-aminoluciferin luminescence, 60 min. 6,200 compounds, 60% hits. inhibition, % at 12.5 µM;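 active = mean inhibition above about 50%, limit read from the data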;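 also: plate controls were enzyme with DMSO for no effect and wells without caspase-3 for full effect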
Target sequence (P42574 28-227 limits assumed): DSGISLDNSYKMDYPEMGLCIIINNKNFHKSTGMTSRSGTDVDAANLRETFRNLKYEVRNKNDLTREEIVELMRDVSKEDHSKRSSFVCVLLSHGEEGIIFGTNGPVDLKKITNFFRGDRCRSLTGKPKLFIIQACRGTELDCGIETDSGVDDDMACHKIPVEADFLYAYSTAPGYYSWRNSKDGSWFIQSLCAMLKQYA
Luc interf – interferes with luciferase luminescence in SENP counter-screen; Pre-incubated SENP8/Z-RLRGG-aminoluciferin, luciferase luminescence interference; inhibition, % at 12.5 µM; shares compounds with SENP7 block; 6,200 compounds, 39% hits; AID 488919;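 active = mean inhibition above about 50% when retested at one dose, limit read from the data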;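 also: plate controls were DMSO wells with completed reaction for no effect and substrate without enzyme for full effect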
* marks the source's active call; other numbers are inactive results.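 The calls were made as follows, unless noted: active = mean inhibition above about 50% in the one-dose retest (limit read from the data); inactive = the rest.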

How did COc1cc(C(O)c2nc(-c3csc4ccccc34)cs2)ccc1F (stereo not given) do in these assays?
SENP8 block-1: 9.7

Results for COc1ncccc1-c1ccc2nncn2c1 ?
SENP8 block-1: -15.2

What do the screens show for `CCOC(=O)Cc1csc(NC(=O)c2ccoc2C)n1`?
SENP6 inh: 88.1*; SENP8 block-1: -6.3; SENP7 block: 88.7*; UBC13 inh: 0.0; Apaf-1 inh: -12.4; SENP8 block-2: 74.1*; SENP8 confirm: 84.2*; SENP6 confirm: 83.6*; SENP7 conf: 94.4*; Casp3 select: 93.3*; Luc interf: 83.0*

What do the screens show for `CC(C)(C)c1ccc(/C=N/NC(=O)c2ccccn2)cc1`?
SENP6 inh: 33.2; SENP8 block-1: 17.6; SENP7 block: 79.3*; UBC13 inh: -9.2; Apaf-1 inh: -4.0; SENP8 block-2: 58.6*; SENP8 confirm: 9.8; SENP6 confirm: 25.0; SENP7 conf: 32.8; Casp3 select: 39.5; Luc interf: 6.5

Results for O=C(O)c1ccc(-c2nc(-c3cccc(C(F)(F)F)c3)cs2)cc1 ?
SENP8 block-1: -62.5

Results for C(=N\Nc1nc2ccccc2[nH]1)/c1ccc2c(c1)OCCO2 ?
SENP6 inh: 45.8; SENP8 block-1: -301.3; SENP7 block: 49.9; UBC13 inh: -6.1; Apaf-1 inh: 12.7; SENP8 block-2: 34.2

What do the screens show for `O=C(Nc1cccc2c1CCCC2)c1cc(C2CCCCN2S(=O)(=O)c2cccs2)on1` (stereo not given)?
SENP8 block-1: 10.6

How did COc1ccc(S(=O)(=O)NCCC(C)C)cc1OC do in these assays?
SENP6 inh: -5.4; SENP8 block-1: -4.3; SENP7 block: 88.4*; UBC13 inh: -1.5; Apaf-1 inh: -13.0; SENP8 block-2: -8.1; SENP8 confirm: 14.2; SENP6 confirm: 12.8; SENP7 conf: 9.0; Casp3 select: 1.8; Luc interf: 2.8

What do the screens show for `COc1ccccc1OCc1nc2ccccc2n1C`?
SENP6 inh: 15.3; SENP8 block-1: 14.0; SENP7 block: 8.7; UBC13 inh: -0.4; Apaf-1 inh: 12.4; SENP8 block-2: -2.0

What do the screens show for `CN=CC1=C(O)c2ccccc2C1=O`?
SENP6 inh: 0.6; SENP8 block-1: 2.1; SENP7 block: -4.2; UBC13 inh: -8.5; Apaf-1 inh: -22.2; SENP8 block-2: 2.2

What do the screens show for `COc1cc(OC)cc(C2=Cc3ccccc3C(CC(=O)c3ccco3)N2c2ccc(-c3cncnc3)cc2)c1` (stereo not given)?
SENP8 block-1: -144.7

How did Cc1ccc(SCCC(=O)Nc2ccccc2Br)cc1 do in these assays?
SENP6 inh: 58.4*; SENP8 block-1: 5.3; SENP7 block: 37.7; UBC13 inh: -3.5; Apaf-1 inh: 9.4; SENP8 block-2: 39.0; SENP8 confirm: 49.2; SENP6 confirm: 43.8; SENP7 conf: 77.6*; Casp3 select: 48.3; Luc interf: 51.3*

What do the screens show for `COc1ccc(-c2cc3ncnc(Cl)c3s2)cc1`?
SENP6 inh: 83.4*; SENP8 block-1: -313.4; SENP7 block: 45.7; UBC13 inh: 30.6; Apaf-1 inh: 8.5; SENP8 block-2: 83.7*; SENP8 confirm: -22.3; SENP6 confirm: 34.1; SENP7 conf: 48.3; Casp3 select: 39.5; Luc interf: 12.1

How did CCn1c(COc2ccccc2C)nc2ccccc21 do in these assays?
SENP6 inh: 74.6*; SENP8 block-1: 17.5; SENP7 block: 47.1; UBC13 inh: 6.5; Apaf-1 inh: 1.6; SENP8 block-2: 58.5*; SENP8 confirm: 41.3; SENP6 confirm: 39.7; SENP7 conf: 78.5*; Casp3 select: 53.1*; Luc interf: 28.6

What do the screens show for `Cc1ccc(N2CCN(C(=O)C(=O)c3ccc4c(c3)OCO4)CC2)cc1`?
SENP8 block-1: 12.1

What do the screens show for `CCOc1ccc(-c2nnn(CC(=O)Nc3ccccc3OC)n2)cc1OCC`?
SENP6 inh: -4.7; SENP8 block-1: 28.2; SENP7 block: 62.6*; UBC13 inh: 6.2; Apaf-1 inh: -11.4; SENP8 block-2: 6.8; SENP8 confirm: -7.6; SENP6 confirm: -2.0; SENP7 conf: -1.1; Casp3 select: 7.4; Luc interf: 3.1

How did CCCc1cc(=O)n2c([nH]c3ccccc32)c1C#N do in these assays?
SENP6 inh: 51.1*; SENP8 block-1: -265.6; SENP7 block: 8.0; UBC13 inh: 12.2; Apaf-1 inh: -9.6; SENP8 block-2: 42.2; SENP8 confirm: 23.6; SENP6 confirm: 38.1; SENP7 conf: 51.1*; Casp3 select: 53.0*; Luc interf: 43.7

How did Nc1nnnn1/N=C/c1ccc(O)cc1 do in these assays?
SENP6 inh: 95.1*; SENP8 block-1: -39.9; SENP7 block: 90.3*; UBC13 inh: -1.4; Apaf-1 inh: 9.4; SENP8 block-2: 88.9*; SENP8 confirm: 92.6*; SENP6 confirm: 93.2*; SENP7 conf: 101.0*; Casp3 select: 97.5*; Luc interf: 85.3*

How did N#CC1=C(Nc2ccccc2Cl)SC2(CCCC2)NC1=O do in these assays?
SENP8 block-1: 2.8

What do the screens show for `CC(=O)Nc1ccc(NC(=O)CC2Nc3cccc4cccc(c34)NC2=O)cc1` (stereo not given)?
SENP6 inh: 93.5*; SENP8 block-1: -91.4; SENP7 block: 74.6*; UBC13 inh: -27.4; Apaf-1 inh: 96.3*; SENP8 block-2: 75.0*; SENP8 confirm: -2.8; SENP6 confirm: -1.9; SENP7 conf: 5.2; Casp3 select: 4.4; Luc interf: -2.6

How did O=C(NC(=O)c1ccccc1)Nc1ccc(-c2cnco2)cc1 do in these assays?
SENP6 inh: -2.2; SENP8 block-1: 23.6; SENP7 block: 39.2; UBC13 inh: 4.8; Apaf-1 inh: -21.6; SENP8 block-2: -11.0
